The source of these data is ChEMBL document CHEMBL5029161, “Synthetic Neutralizing Peptides Inhibit the Host Cell Binding of Spike Protein and Block Infection of SARS-CoV-2” (J Med Chem, 2021).

pKd: −log10 of the molar value. Active and inactive are the calls of the source. The rule behind the calls is not given here.

The nature of series [1]: Binding affinity to the recombinant SARS-Cov-2 Spike protein subunit S1 by QCM-D measurement. Also noted: species or system Severe acute respiratory syndrome coronavirus 2. The method, boiled down:
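Peptides were thiolated and coated onto 5 MHz gold QCM-D sensors for 30 min at room temperature. Recombinant S1 protein then flowed over as mobile phase at 300 μL/min, 37 °C, in PBS. Kd came from nonlinear regression of saturated binding mass (Δm) against […] (nM).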

Series [2] relates to A549. The experiment in a line: Cytotoxicity against human A549 cells assessed as cell viability at 0.001 to 100 uM measured after 48 hrs using CCK-8 assay. The format is cell-based. The settings on record: a549, 48 h, dose 0.001-100 µM. Summed up:
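A549 cells were grown in McCoy-5A with 10% FBS. They were exposed to peptides at 1 nM–100 μM (tenfold steps) for 48 h, with medium alone as control. After a PBS wash, CCK-8 was added and incubated at 37 °C. OD was read at 450/630 nm and normalised to control, n = 3.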
A general note: Formazan colour is commonly taken as a measure of viable cells.

The subject of series [3] is 293T/ACE2. As to the kind of experiment: Cytotoxicity against human 293T/ACE2 cells assessed as cell viability at 0.001 to 100 uM measured after 48 hrs using CCK-8 assay. Type of series: functional, cell-based. The settings on record: dose 0.001-100 µM. The method, boiled down:
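293T-ACE2⁺ cells were grown in high-glucose DMEM with 10% FBS and 500 μg/mL hygromycin. They were exposed to peptides at 1 nM–100 μM (tenfold steps) for 48 h, with medium alone as control. After a PBS wash, CCK-8 was added and incubated at 37 °C. OD was read at 450/630 nm and normalised to control, n = 3.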

The test system of series [4] is A549. The experiment in a line: Inhibition of recombinant SARS-Cov-2 Spike protein subunit S1 binding to human A549 cells preincubated for 1 hr by Western blot analysis. The settings on record: Severe acute respiratory syndrome coronavirus 2. The format is cell-based. The method, boiled down: (§1)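 Recombinant S1 protein was preincubated with peptides for 1 h at 37 °C, then added to A549 or 293T-ACE2⁺ cells for 1 h. Cells were washed, lysed in RIPA with PMSF and phosphatase inhibitor, and equal protein was run on SDS-PAGE. Blots on PVDF were probed with anti-S1 rabbit pAb, with ACTB as loading reference, and detected by chemiluminescence.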
Background: A western blot detects proteins with antibodies after separation by electrophoresis.

The test system of series [5] is 293T/ACE2. As to the kind of experiment: Inhibition of recombinant SARS-Cov-2 Spike protein subunit S1 binding to human 293T/ACE2 cells preincubated for 1 hr by Western blot analysis. The format is cell-based. The settings on record: Severe acute respiratory syndrome coronavirus 2. Summed up:
as §1

Series [6] has as its system 293T/ACE2. As to the kind of experiment: Inhibition of Spike protein subunit S in SARS-CoV-2 pseudovirus assessed as inhibition of infection in human 293T/ACE2 cells by measuring decrease in luciferase activity at 0.000001 to 100 uM pretreated for 1 hr. Type of series: cell-based. As to conditions: Severe acute respiratory syndrome coronavirus 2, dose lower 1e-06 µM, dose upper 100.0 µM. The method, boiled down: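 The pseudovirus was HIV-1-based, bought ready-made, and carried S protein with luciferase and GFP reporters. It was pre-mixed with serially diluted peptides (1 pM–100 μM) for 1 h at 37 °C, then added to 293T-ACE2⁺ cells for 1 h. Medium was then replaced, followed by 47 h further culture. Infection rate was derived from luciferase activity.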

For series [7], the system named is 293T/ACE2. As to the kind of experiment: Inhibition of Spike protein subunit S in SARS-CoV-2 pseudovirus assessed as inhibition of infection in human 293T/ACE2 cells by measuring decrease in fluorescence intensity at 0.000001 to 100 uM pretreated for 1 hr. Type of series: cell-based. The settings on record: Severe acute respiratory syndrome coronavirus 2, dose lower 1e-06 µM, dose upper 100.0 µM. Summed up: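 A bought-in HIV-1-based S-pseudotyped reporter virus expressing GFP was preincubated with serially diluted peptides for 1 h at 37 °C. It was then applied to 293T-ACE2⁺ cells for 1 h and replaced with fresh medium, followed by 47 h more culture. Cellular GFP fluorescence intensity was observed.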

Take H-GDGVYYPRDVFDSSVLDSTQR-OH: the negative logarithm of the Kd (pKd) (commonly the Kd on a negative log10 scale, so that one unit is a factor of ten) in series [1] is 8.25. The Activity entry was “Non-Toxic” with A549 [2] and “Not toxic” in the series with 293T/ACE2 [3]. Moreover, the inhibition result in the series on A549 [4], in the series on 293T/ACE2 [5], in the series on 293T/ACE2 [6] and in the series with 293T/ACE2 [7] was “Active” each time.

Consider H-GDLFDDSNLDPFRDRISTRR-OH, for which the pKd in series [1] was 7.43. In addition, the Activity entry in the series with A549 [2] was “Non-Toxic”; with 293T/ACE2 [3], “Not toxic”. Further, the inhibition result in the series on A549 [4], with 293T/ACE2 [5], with 293T/ACE2 [6] and in the series on 293T/ACE2 [7] was “Active” throughout.

Turning to H-GDRIARTTRAVDRPQTLRR-OH, in series [1], the negative-log Kd (pKd) was 7.11. The Activity entry in the series with A549 [2] is “Non-Toxic”; with 293T/ACE2 [3], “Not toxic”. For the same substance, the inhibition entry in the series on A549 [4], in the series with 293T/ACE2 [5], in the series on 293T/ACE2 [6] and with 293T/ACE2 [7] was “Active” in each case.
